Variants at the floor of the assay were thinned out.
B1: tRNA (parent)
chain: GUUCCGUUGGCGUAAUGGUAACGCGUCUCCCUCCUAAGGAGAAGACUGCGGGUUCGAGUCCCGUACGGAACG

Variants of: B1
Assay: yeast fitness relative to wild type (ratio to wild type); higher = fitter; tRNA-Arg(CCU), competitive growth, 37 C, YPD
Outline: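 Start and end populations of a pooled competition were compared by 100-nucleotide paired-end sequencing of gene amplicons. The Saccharomyces cerevisiae strains carried tRNA-Arg(CCU) gene variants at the native genomic locus, synthesised with a 3% per-site mutation rate at 69 sites, and competed in YPD at 37°C for 24 hours in six parallel replicates. Darwinian fitness relative to wild type was based on the change in genotype frequencies. Genotypes required ≥ 100 starting reads, and estimates < 0.5 were set to 0.5.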

Row | Variant | yeast fitness
1 | C11A C22U U54C | ≤ 0.5
2 | G10C U13C C24G C55U | 0.64
3 | C11A A14G U19G A43C U53A C62A C66U | ≤ 0.5
4 | G10C C34A A57U G67C | 0.64
5 | G10C G18A G58A C66G | ≤ 0.5
6 | C11A C24U C34A A37U | ≤ 0.5
7 | G10C C29G A40U C49G | ≤ 0.5
8 | C11A C27A | 0.654
9 | C11A C27U | 0.646
10 | G10C G63A | 0.59
11 | G10C G63C | ≤ 0.5
12 | G10C C33A G48A | ≤ 0.5
13 | C11A A15U A21U A36C A37U C55U | ≤ 0.5
14 | C11A C31G A69U | ≤ 0.5
15 | C11A C29G C66U | 0.525
16 | C11A C27G C34A A42C U54C C60A C62G A70U | 0.624
17 | G10C C61A A69G | ≤ 0.5
18 | G10C U28G G39A C49A | ≤ 0.5
19 | G10C G38C | 0.538
20 | G10C G25C G38C A40G A42G | ≤ 0.5
21 | C11A C31U A37C C66U | ≤ 0.5
22 | G10C C27U | 0.679
23 | C11A C22G C29G U53A C55G | ≤ 0.5
24 | G10C C62U U64A | ≤ 0.5

Row | Variant | yeast fitness
25 | G10C C29U A40U A65U | ≤ 0.5
26 | C11A C29G C60U G67A A69U | ≤ 0.5
27 | C11A C24U G48A | ≤ 0.5
28 | G10C C29G A42U | 0.554
29 | C11A A14G A43C A57G U59C G63A A70G | ≤ 0.5
30 | C11A A15G A40G C49U C60A C61A | ≤ 0.5
31 | C11A A20G G39A G51A U53A C66U | ≤ 0.5
32 | C11A C29A A37U | ≤ 0.5
33 | G10C U32C C66G | ≤ 0.5
34 | G10C C46U A65C | 0.621
35 | G10C C33G A43G C46G C62G | 0.562
36 | G10C C27U G63C | ≤ 0.5
37 | G10C G18A C27G G63C | ≤ 0.5
38 | G10C C30U U54A | ≤ 0.5
39 | C11A A40G C49G C62G | 0.794
40 | G10C G23A | 0.57
41 | C11A A21G C22G A37G | ≤ 0.5
42 | C11A A14G C31G C34G C61U | ≤ 0.5
43 | C11A C22G A45C G50A | 0.741
44 | C11A C24U U32A U35C | 0.566
45 | G10C C31G C33U | 0.698
46 | C11A C55G A69C | ≤ 0.5
47 | C11A A36C A42G C49A | ≤ 0.5
48 | C11A C62A C66U | 0.629

Row | Variant | yeast fitness
49 | C11A A36G C49G C60U G68A | ≤ 0.5
50 | C11A C49A C66U | ≤ 0.5
51 | G10C C30G A65C G68C | ≤ 0.5
52 | C11A C49U G68A | ≤ 0.5
53 | G10C C31U | 0.78
54 | C11A A36G A43C A69U | ≤ 0.5
55 | C11A A21C C31A C46G | ≤ 0.5
56 | G10C C27U A40U A45U G48A C55U C66U | 0.591
57 | C11A A42C G58A | 0.742
58 | G10C U16G C31A U32G A45G | ≤ 0.5
59 | G10C U26C | 0.673
60 | G10C U19C C33G | 0.769
61 | G10C G18C C24U | ≤ 0.5
62 | C11A A57U | ≤ 0.5
63 | C11A A57C | 0.675
64 | G10C U32C | 0.73
65 | G10C U32A | 0.53
66 | G10C U53A | ≤ 0.5
67 | C11A C31U U53A A65U | ≤ 0.5
68 | C11A C27U G44U | ≤ 0.5
69 | C11A A14C | 0.683
70 | G10C U26A C33U U53C | 0.576
71 | C11A C24G C30G | 0.599
72 | G10C U64A | 0.671

Row | Variant | yeast fitness
73 | G10C G38A C61A | 0.618
74 | C11A C30U C31U A36G G39C A45U G52C C60A | ≤ 0.5
75 | G10C C30G C55A | ≤ 0.5
76 | G10C C31G C33U C60U | ≤ 0.5
77 | G10C G12C G39A | ≤ 0.5
78 | G10C G52C | ≤ 0.5
79 | G10C C46A G68C | 0.57
80 | G10C C34G G56C | 0.52
81 | G10C U16A C30U U64A | ≤ 0.5
82 | G10C C34U G39U A40C | ≤ 0.5
83 | C11A A21G C34U A37G C62A | ≤ 0.5
84 | C11A C27G C31A | 0.543
85 | G10C C49G | 0.619
86 | G10C C49A | ≤ 0.5
87 | G10C C49U | 0.613
88 | G10C G44A A70U | ≤ 0.5
89 | G10C C33A C62A | 0.652
90 | C11A A37C A45G | ≤ 0.5
91 | C11A C22A | 0.626
92 | G10C C29G U32G | ≤ 0.5
93 | G10C G12A A15G G63A | 0.643
94 | C11A C29G G44A G56C C62A G67C | ≤ 0.5
95 | C11A C55U | 0.514
96 | C11A C55A | ≤ 0.5

Row | Variant | yeast fitness
97 | C11A C30G A45U C60A C62U | ≤ 0.5
98 | C11A A21G | 0.774
99 | G10C C29A C33A G52A | 0.57
100 | G10C U47C G67C | 0.536
101 | C11A C29A | ≤ 0.5
102 | G10C G17A U35G | ≤ 0.5
103 | G10C U16A A65G | ≤ 0.5
104 | G10C C31A A37U G63A A65G | ≤ 0.5
105 | C11A C22G C29G C61U C62A A70G | ≤ 0.5
106 | C11A G17A C33U A70C | ≤ 0.5
107 | C11A C22G C29U U32C | 0.706
108 | C11A G12A C66A | ≤ 0.5
109 | C11A A43U U64C | ≤ 0.5
110 | C11A A42G A43G C61A | ≤ 0.5
111 | C11A A42U A69U | ≤ 0.5
112 | G10C G25C | 0.615
113 | C11A A15G A40G | 0.824
114 | G10C G50A U59A G67C | ≤ 0.5
115 | G10C G25C U26C U47C | ≤ 0.5
116 | C11A C34G G67A | ≤ 0.5
117 | C11A C30U C49G | 0.579
118 | C11A A42G C61A | 0.618
119 | C11A A15U U16C A21U A36C A37U | ≤ 0.5
120 | G10C G56C | 0.553

Row | Variant | yeast fitness
121 | G10C G63A C66U | ≤ 0.5
122 | G10C U26A C34G | ≤ 0.5
123 | G10U G17A G25C C29A G52A | ≤ 0.5
124 | G10C G18A G25C A45G | ≤ 0.5
125 | G10C G18C A42G G68A | ≤ 0.5
126 | C11A C27G C31A G68A | ≤ 0.5
127 | G10C U19A A37C | 0.502
128 | C11A C27G C55U | ≤ 0.5
129 | C11A A14G A43C A57G U59C A70G | 0.542
130 | G10C C33A A36U U53A U54A | ≤ 0.5
131 | C11A A20C A21G U47C G56C U64C G68C | ≤ 0.5
132 | G10C C31A U35C A45U | ≤ 0.5
133 | C11A A20U G38A A45C | ≤ 0.5
134 | G10C C49U C66G | ≤ 0.5
135 | C11A C33A G68A | 0.557
136 | G10C U13A G25A | 0.534
137 | C11A C29A U35A A65G | ≤ 0.5
138 | G10U G17A C24A C66G | 0.595
139 | C11A A21G C34G G38C C62G A69C | ≤ 0.5
140 | C11A A43G U54C A65C | ≤ 0.5
141 | C11A A21C A42C C61U | ≤ 0.5
142 | G10C G50U | ≤ 0.5
143 | G10C C29G A40G | ≤ 0.5
144 | G10C C34G | 0.501

Row | Variant | yeast fitness
145 | G10C C34U | 0.565
146 | G10C U35G | ≤ 0.5
147 | G10C U16G C31A U32G A57U | ≤ 0.5
148 | C11A A70G | 0.774
149 | C11A A70C | 0.593
150 | C11A C49A | ≤ 0.5
151 | G10C G51C | 0.535
152 | G10C C34A A40G G68C | ≤ 0.5
153 | C11A C55A C66A | ≤ 0.5
154 | C11A A42G A43U C46U G67A A69C | ≤ 0.5
155 | C11A C22A C29G A69G | 0.576
156 | C11A C24U G67C A70G | ≤ 0.5
157 | G10C C55U G56A | ≤ 0.5
158 | G10C C55U G56C | ≤ 0.5
159 | G10C C34U C60A G67A | ≤ 0.5
160 | G10C C29G G44C C49A U64C | ≤ 0.5
161 | C11A A14C C34A A70U | ≤ 0.5
162 | G10C C33A A45C | 0.551
163 | G10C C66G | 0.515
164 | C11A A15G C33U A37G | ≤ 0.5
165 | C11A C55U G63A C66G | ≤ 0.5
166 | C11A C29U C33U U54C | ≤ 0.5
167 | C11A C34U A42G | ≤ 0.5
